Source: PMC4726456 (Cell, 2014)
Changes are numbered by the printed parent chain. Names may count otherwise. “And” between values parts separate entries of the source, which are not always exact repeats. Equal entries are not always repeated.

Key:
[1] = system: tubulin; experiment: Tubulin acetylation assay; type: biochemical
[2] = system: microtubules; experiment: Microtubule acetylation assay; type: biochemical; details: bulk measurements
[3] = target: microtubules; experiment: TAT binding to microtubules in sedimentation assays; details: read-out: Kd for microtubules, Figure S3B and C
[4] = system: unpolymerized tubulin; experiment: TAT-tubulin complex formation by analytical ultracentrifugation; type: binding; details: TAT concentrations as high as 40 µM
[5] = system: dolastatin-induced tubulin rings; experiment: Stacking of dolastatin-induced tubulin rings by TAT; details: Figures S3D, S3E
[6] = system: tubulin polymers; experiment: TAT activity with tubulin polymers of diverse geometries; type: biochemical; details: Figure 3A, N≥3
Method in brief: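 Microtubule substrate was stabilized with 20 µM taxol. Negative-stain EM confirmed dolastatin-10 rings, Zn sheets and microtubules under the reaction conditions. Values are means ± S.E.M. (N≥3), compared by t-test.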

[7] = system: microtubules; experiment: Single-molecule TIRF of TAT-GFP scanning on microtubules; type: binding; details: for Effect on TAT-GFP microtubule scanning: saturating concentration of MAP
[8] = system: microtubules; type: biochemical; details: for Effect on microtubule acetylation by TAT: saturating concentration of MAP
[9] = system: microtubules; experiment: Immunofluorescence of acetylation distribution on microtubules; type: biochemical; details: taxol stabilized microtubules; antibody specific for acetylated tubulin; Figure 4
Method in brief: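 Recombinant TAT acetylated taxol-stabilized microtubules in vitro. Excess enzyme was used at a 10:1 TAT:tubulin molar ratio and sampled over a time course. Marks were detected by immunofluorescence. Line-scans were taken along microtubules in the acetylated-tubulin channel. End analysis at 15 s averaged 25 line-scans from the tip to 5 µm inward.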

[10] = system: TAT; details: ref Friedmann et al., 2012; cited from earlier work
[11] = system: microtubules and tubulin; experiment: Acetylation activity of TAT mutants with microtubules and tubulin; type: biochemical; details: Figure 2C
[12] = system: S. cerevisiae microtubules; experiment: Single-molecule TIRF of TAT-GFP on S. cerevisiae microtubules; type: binding, Saccharomyces cerevisiae; details: purified S. cerevisiae microtubules and engineered with human C-terminal tails
[13] = system: microtubules; experiment: Activity of bead-coupled biotinylated TAT with microtubules; type: biochemical; details: 1 µm streptavidin beads; Figure 6A
Method in brief: (§1)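 Biotinylated TAT was either immobilized on 1 µm diameter streptavidin beads or left free in solution. Each form was reacted with tubulin or with microtubules. Activity was normalized to the free enzyme. About 15% unpolymerized tubulin was present in the microtubule reactions.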

[14] = system: tubulin; experiment: Activity of bead-coupled biotinylated TAT with tubulin; type: biochemical; details: 1 µm streptavidin beads; Figure 6A
Method in brief: as §1

B1: TAT: Homo sapiens TAT (1–196) expressed in Escherichia coli as a GST-fusion (protein)
chain: MEFPFDVDALFPERITVLDQHLRPPARRPGTTTPARVDLQQQIMTIIDELGKASAKAQNLSAPITSASRMQSNRHVVYILKDSSARPAGKGAIIGFIKVGYKKLFVLDDREAHNEVEPLCILDFYIHESVQRHGHGRELFQYMLQKERVEPHQLAIDRPSQKLLKFLNKHYNLETTVPQVNNFVIFEGFFAHQHRP
modifications: left off: GST, end not stated, state not stated
Catalytic rate with tubulin [1]: 0.4 h⁻¹
Acetylation rate with microtubules [2]: ~1.6 h⁻¹
Kd [3]: ~44 µM
Stable complex formation with unpolymerized tubulin [4]: undetectable
Stacking of dolastatin-induced tubulin rings [5]: promotes stacking of dolastatin-induced tubulin rings in a dose-dependent manner
TAT activity with microtubules vs unpolymerized tubulin [6]: largest activity enhancement over unpolymerized tubulin is seen with microtubules
Total microtubule length scanned, subtilisin-treated vs untreated microtubules ([7]; 50 microtubules, Figure 5F): covers the same total microtubule length
Interaction time (τ), labeled spastin ([7]; microtubules coated with DyLight 550 labeled spastin, ATPγS): 1.5 s
Average microtubule length scanned ([7]; undecorated microtubules, Figure S5B): 2.9 µm
Maximum scan excursion ([7]; undecorated microtubules, excursions up to, Figure S5B): up to 10.4 µm
Acetylation of unmodified microtubules vs brain microtubules ([8]; Figures S5G and S5H): as effectively as brain microtubules
Microtubule acetylation after removal of C-terminal tails ([8]; subtilisin microtubules, Figure 5F): unaffected by removal of the C-terminal tails
Distribution of acetylation along microtubule [9]: acetylates along the entire microtubule without a preference for ends
Km [10]: ~32 µM

B2: doublecortin: microtubule binding protein covering the fenestration at the vertices between four tubulin dimers (protein)
chain: MELDFGHFDERDKTSRNMRGSRMNGLPSPTHSAHCSFYRTRTLQALSNEKKAKKVRFYRNGDRYFKGIVYAVSSDRFRSFDALLADLTRSLSDNINLPQGVRYIYTIDGSRKIGSMDELEEGESYVCSSDNFFKKVEYTKNVNPNWSVNVKTSANMKAPQSLASSNSAQARENKDFVRPKLVTIIRSGVKPRKAVRVLLNKKTAHSFEQVLTDITEAIKLETGVVKKLYTLDGKQVTCLHDFFGDDDVFIACGPEKFRYAQDDFSLDENECRVMKGNPSATAGPKASPTPQKTSAKSPGPMRRSKSPADSGNDQDANGTSSSQLSTPKSKQSPISTPTSPGSLRKHKDLYLPLSLDDSDSLGDSM
Effect on TAT-GFP microtubule scanning ([7]; Figure 5F): no effect
Effect on microtubule acetylation by TAT ([8]; Figure 5F): no effect

B3: kinesin: motor domain of kinesin-5 (protein)
chain: MASQPNSSAKKKEEKGKNIQVVVRCRPFNLAERKASAHSIVECDPVRKEVSVRTGGLADKSSRKTYTFDMVFGASTKQIDVYRSVVCPILDEVIMGYNCTIFAYGQTGTGKTFTMEGERSPNEEYTWEEDPLAGIIPRTLHQIFEKLTDNGTEFSVKVSLLEIYNEELFDLLNPSSDVSERLQMFDDPRNKRGVIIKGLEEITVHNKDEVYQILEKGAAKRTTAATLMNAYSSRSHSVFSVTIHMKETTIDGEELVKIGKLNLVDLAGSENIGRSGAVDKRAREAGNINQSLLTLGRVITALVERTPHVPYRESKLTRILQDSLGGRTRTSIIATISPASLNLEETLSTLEYAHRAKNILNKPEVNQKLTKKALIKEYTEEIERLKRDLAAAREKNGVYISEENFRVMSGKLTVQEEQIVELIEKIGAVEEELNRVTELFMDNKNELDQCKSDLQNKTQELETTQKHLQETKLQLVKEEYITSALESTEEKLHDAASKLLNTVEETTKDVSGLHSKLDRKKAVDQHNAEAQDIFGKNLNSLFNNMEELIKDGSSKQKAMLEVHKTLFGNLLSSSVSALDTITTVALGSLTSIPENVSTHVSQIFNMILKEQSLAAESKTVLQELINVLKTDLLSSLEMILSPTVVSILKINSQLKHIFKTSLTVADKIEDQKKELDGFLSILCNNLHELQENTICSLVESQKQCGNLTEDLKTIKQTHSQELCKLMNLWTERFCALEEKCENIQKPLSSVQENIQQKSKDIVNKMTFHSQKFCADSDGFSQELRNFNQEGTKLVEESVKHSDKLNGNLEKISQETEQRCESLNTRTVYFSEQWVSSLNEREQELHNLLEVVSQCCEASSSDITEKSDGRKAAHEKQHNIFLDQMTIDEDKLIAQNLELNETIKIGLTKLNCFLEQDLKLDIPTGTTPQRKSYLYPSTLVRTEPREHLLDQLKRKQPELLMMLNCSENNKEETIPDVDVEEAVLGQYTEEPLSQEPSVDAGVDCSSIGGVPFFQHKKSHGKDKENRGINTLERSKVEETTEHLVTKSRLPLRAQINL
Effect on TAT-GFP microtubule scanning ([7]; Figure 5F): no effect
Effect on microtubule acetylation by TAT ([8]; Figure 5F): no effect

B4: F105A TAT mutant: F105A TAT mutant defective in acetylation (protein)
chain: MEFPFDVDALFPERITVLDQHLRPPARRPGTTTPARVDLQQQIMTIIDELGKASAKAQNLSAPITSASRMQSNRHVVYILKDSSARPAGKGAIIGFIKVGYKKLAVLDDREAHNEVEPLCILDFYIHESVQRHGHGRELFQYMLQKERVEPHQLAIDRPSQKLLKFLNKHYNLETTVPQVNNFVIFEGFFAHQHRPPAPSLRATRHSRAAAVDPTPAAPARKLPPKRAEGDIKPYSSSDREFLKVAVEPPWPLNRAPRRATPPAHPPPRSSSLGNSPERGPLRPFVPEQELLRSLRLCPPHPTARLLLAADPGGSPAQRRRTRGTPPGLVAQSCCYSRHGGVNSSSPNTGNQDSKQGEQETKNRSASEEQALSQDGSGEKPMHTAPPQAPAPPAQSWTVGGDILNARFIRNLQERRSTRPW
Effect of mutation on TAT activity ([11]; N≥3): defective in acetylation
Effect of mutation on TAT activity ([11]; N≥3, listed as Phe105): severely impairs enzyme activity with both tubulin and microtubules
Stacking of dolastatin-induced tubulin rings [5]: impaired in stack formation

B5: TAT-GFP: purified TAT-GFP for single-molecule TIRF microscopy (protein)
chain: B4 chain with A105F
modifications: left off: GFP, end not stated, kept
Interaction time (τ), doublecortin ([7]; microtubules with saturating doublecortin): 1.4 s
1D diffusion coefficient on microtubules ([7]; undecorated microtubules, MSD fit, 100 ms frames, mean, legend: fit): 0.27 µm^2/s and 0.27 ± 0.01 µm^2/s
Scan starting position ([7]; undecorated microtubules, N=163, Figure 5D): randomly distributed on the microtubule, showing no bias for ends
Interaction time (τ) on microtubules ([7]; undecorated microtubules, exponential fit corrected for photobleaching, N=269): 1.5 s and 1.5 ± 0.3 s
Scanning on S. cerevisiae microtubules [12]: do not observe TAT-GFP scanning
Activity of GFP fusion vs untagged protein ([8]; Figure S5): comparable to that of the untagged protein

B6: bead-coupled TAT: C-terminally biotinylated TAT construct coupled to streptavidin beads 1 µm in diameter (protein, UniProt Q5SQI0 1-421, looked up)
Alpha-tubulin …: B4 chain with A105F
modifications: C-terminal biotin, streptavidin beads
Reduction of activity with microtubules on bead coupling [13]: ~89%
Activity with tubulin when bead-coupled [14]: retained activity with tubulin
